Screens as filed in PubChem BioAssay.
ATG4B inh = ATG4B protease inhibitors, primary screen, biochemical, fluorescence, uHTS; Cysteine protease ATG4B (Homo sapiens), Q9Y4P1; ATG4B cleavage of LC3-PLA2, NBD-HPC fluorescence, 1 h; inhibition, % at 8.33 µM; actives 0.51% (n = 340,000); AID 504462, 2011; in the data active means inhibition above about 40%
Rpn11 block = Rpn11 (PSMD14) deubiquitinase inhibitors, primary screen, biochemical, fluorescence polarization, uHTS; 26S proteasome non-ATPase regulatory subunit 14 (Homo sapiens), O00487; human 26S proteasome, Ub4-pepOG fluorescence polarization; 20S core pre-blocked with epoxomicin; inhibition, % at 20 µM; actives 0.59% (n = 360,000);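 active means inhibition at 20 µM, scaled to each plate's controls, above about 33%, limit read from the data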
Target sequence (O00487 whole entry, looked up): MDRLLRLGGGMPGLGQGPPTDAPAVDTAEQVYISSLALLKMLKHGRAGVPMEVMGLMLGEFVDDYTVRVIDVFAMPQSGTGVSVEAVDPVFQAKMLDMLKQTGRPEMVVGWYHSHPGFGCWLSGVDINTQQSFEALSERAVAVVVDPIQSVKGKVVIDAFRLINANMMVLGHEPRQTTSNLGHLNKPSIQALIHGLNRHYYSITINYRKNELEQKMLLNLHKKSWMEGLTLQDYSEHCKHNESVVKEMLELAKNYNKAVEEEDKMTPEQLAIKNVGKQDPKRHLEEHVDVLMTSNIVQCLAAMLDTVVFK
CSN deneddyl inh = inhibitors of CSN-mediated cullin deneddylation, primary screen, biochemical, fluorescence polarization, uHTS | actives 0.38% (n = 360,000) | AID 651999, 2013 | COP9 signalosome complex subunit 5 (Homo sapiens), Q92905 | Purified CSN, SCF-Nedd8-OG deneddylation | inhibition, % at 12.5 µM;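 active means pattern-corrected inhibition above about 35%, with an unprinted fluorescence ratio check between 0.5 and 1.5, limit read from the data, passing the limit was not always enough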;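 further: 0% = enzyme with substrate and 100% = substrate without enzyme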
Target sequence (Q92905 whole entry, looked up, one chain of several): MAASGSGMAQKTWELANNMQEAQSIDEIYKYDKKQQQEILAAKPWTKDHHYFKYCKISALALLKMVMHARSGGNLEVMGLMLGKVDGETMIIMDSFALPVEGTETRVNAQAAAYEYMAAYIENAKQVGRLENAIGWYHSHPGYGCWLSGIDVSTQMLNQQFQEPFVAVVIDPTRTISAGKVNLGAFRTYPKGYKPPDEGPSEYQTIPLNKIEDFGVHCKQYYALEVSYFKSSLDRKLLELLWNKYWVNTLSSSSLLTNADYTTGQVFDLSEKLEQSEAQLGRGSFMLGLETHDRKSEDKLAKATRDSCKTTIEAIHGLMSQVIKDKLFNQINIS
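Material: human Csn5 produced in HEK293T cells; Input: enzyme 0.24 nM; Reagent: SCFSkp2-Nedd8OG substrate at 10 nM final; Dosing: 12.5 µM compound; Incubation: 90 min reaction at room temperature; Detection: fluorescence polarization of the substrate; Evaluation: % inhibition of substrate cleavage by Csn5; Control set: substrate-only high control, full reaction low control.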
HNF4A DNA FP = change in binding of human HNF4A to DNA, primary screen, biochemical, fluorescence polarization, FITC-DNA. actives 0.3% (n = 360,000). AID 1224865, 2016. 1 h. Hepatocyte nuclear factor 4-alpha (Homo sapiens), P41235. activity change, % at 10 µM; in the data active means activity change above about 30%, passing the limit was not always enough
SENP1 inh = human SENP1 catalytic domain inhibitors, primary screen, biochemical, FRET, uHTS | Sentrin-specific protease 1 (Homo sapiens), Q9P0U3 | actives 0.21% (n = 360,000) | recombinant SENP1 catalytic domain, CyPet-SUMO1-YPet FRET cleavage | inhibition, % at 10 µM | AID 624204, 2012;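 active means inhibition at least 30% at 10 µM, raw YFP signal under a set limit, fluorescence ratio 0.5 to 1.5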;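 further: 0% = enzyme with DMSO and 100% = no enzyme wells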
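Controls: no-enzyme wells low, DMSO-plus-enzyme wells high control. Test system: human recombinant His6-tagged SENP1 catalytic domain enzyme. Reagent: SFCypet-SUMO1-SFYpet FRET protein substrate, 25 nM final. Doses: one dose per compound, 10 µM, 0.5% DMSO. Detection: FRET, CFP and YFP emission. Timing: 50 min reaction at room temperature.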
TPT1 inhibitor = Candida albicans TPT1 enzyme inhibitors, primary screen, biochemical, fluorescence polarization. actives 0.81% (n = 300,000). recombinant caTPT1, FP RNA substrate dephosphorylation. inhibition, % at 5 µM;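 active means inhibition above the mean of all tested compounds plus 3 SD, set per screening campaign, cut at about 24% in these data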;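 further: plate controls were DMSO alone for no effect and ferristatin control at 100 nM for full effect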
Starred values were filed as active, the others as inactive. Shown are actives, neighbours in structure and some others; about 2% of the full set was active somewhere.

What do the screens show for `Cc1ccc(NS(=O)(=O)c2ccc(C(=O)N3CCCC(C(F)(F)F)C3)cc2)cc1` (stereo not given)?
ATG4B inh: -14; Rpn11 block: -6; CSN deneddyl inh: -2; HNF4A DNA FP: -3; SENP1 inh: 1; TPT1 inhibitor: -4

What do the screens show for `C=CCn1c(SCC(C)=O)nc2scc(-c3ccco3)c2c1=O`?
ATG4B inh: -6; Rpn11 block: 8; CSN deneddyl inh: 24; HNF4A DNA FP: -34; SENP1 inh: -14; TPT1 inhibitor: 17

How did CCOC(=O)c1cnc(-n2cc(C)cn2)nc1NCc1ccc2c(c1)OCO2 do in these assays?
ATG4B inh: -3; Rpn11 block: 3; CSN deneddyl inh: 11; HNF4A DNA FP: 48*; SENP1 inh: 0; TPT1 inhibitor: 1

How did Cc1cccc(C)c1NC(=O)Cn1cnc2c(=O)n(C)c(=O)n(C)c21 do in these assays?
ATG4B inh: -8; Rpn11 block: 0; CSN deneddyl inh: -4; HNF4A DNA FP: 1; SENP1 inh: 0; TPT1 inhibitor: -2

Results for O=C(NNC(=O)c1ccccc1Br)c1ccccc1Cl ?
ATG4B inh: -4; Rpn11 block: 2; CSN deneddyl inh: 6; HNF4A DNA FP: -1; SENP1 inh: 2; TPT1 inhibitor: -2

How did Cc1ccc2cc(CCNC(=O)c3ccc4c(c3)OCO4)c(=O)[nH]c2c1C do in these assays?
ATG4B inh: -16; Rpn11 block: -2; CSN deneddyl inh: 7; HNF4A DNA FP: 34*; SENP1 inh: 2; TPT1 inhibitor: -4

How did OCCN(CCO)c1cc2c3ccccc3ccc2c2ccccc12 do in these assays?
ATG4B inh: -42; Rpn11 block: 5; CSN deneddyl inh: 45*; HNF4A DNA FP: -2; SENP1 inh: -24

How did O=C(NCc1ccccc1)C(=O)NCC1OCCN1S(=O)(=O)c1ccc([N+](=O)[O-])cc1 (stereo not given) do in these assays?
ATG4B inh: -4; Rpn11 block: -2; CSN deneddyl inh: 4; HNF4A DNA FP: 32*; SENP1 inh: -1; TPT1 inhibitor: -2

How did O=C(/C=C/[C@H]1O[C@@H](n2cnc3c(NC(=O)c4ccccc4)ncnc32)[C@H](O)[C@@H]1O)NCC1CCCO1 (stereo not given in full) do in these assays?
Rpn11 block: -6; CSN deneddyl inh: -6; HNF4A DNA FP: -1; SENP1 inh: 1

What do the screens show for `Cc1ccc(-c2nc(C=Nc3ccc(O)cc3)c(O)o2)cc1`?
ATG4B inh: -11; Rpn11 block: -6; CSN deneddyl inh: 1; HNF4A DNA FP: 5; SENP1 inh: -29

How did COc1ccc(C(=O)NC(NC(=O)c2ccc(OC)c(OC)c2)c2ccccc2F)cc1OC do in these assays?
ATG4B inh: -13; Rpn11 block: -8; CSN deneddyl inh: 2; HNF4A DNA FP: 45*; SENP1 inh: -2; TPT1 inhibitor: -2

How did CCN(CC)C(=O)C1=C(C)N(CCCOC)C(=O)C(CC(=O)NC2CC2)C1 (stereo not given) do in these assays?
Rpn11 block: 6; CSN deneddyl inh: 0; HNF4A DNA FP: 2; SENP1 inh: -3

How did Cc1ccc(C)n1/N=C1/NC(=O)CS1 do in these assays?
ATG4B inh: 41*; Rpn11 block: 1; CSN deneddyl inh: 46*; HNF4A DNA FP: -26; SENP1 inh: 6; TPT1 inhibitor: 1

What do the screens show for `COc1cc(/C=C/C(=O)/C=C(O)/C=C/c2ccc(O)c(OC)c2)ccc1O`?
ATG4B inh: 36; CSN deneddyl inh: 119; HNF4A DNA FP: 117*; SENP1 inh: -28

How did CCN(CC)C(=O)C1=C(C)N(Cc2ccccc2)C(=O)C(CC(=O)NCCCN(C)C)C1 (stereo not given) do in these assays?
Rpn11 block: 1; CSN deneddyl inh: 2; HNF4A DNA FP: -1; SENP1 inh: 0

What do the screens show for `CN(Cc1ccccc1)S(=O)(=O)c1ccc(Cl)nc1`?
ATG4B inh: 4; Rpn11 block: -1; CSN deneddyl inh: 40*; HNF4A DNA FP: -2; SENP1 inh: 1; TPT1 inhibitor: -2

What do the screens show for `Cn1ccc2c(-c3ccc4c(c3)OCCO4)cc3c(c21)C1CCC3C1` (stereo not given)?
Rpn11 block: 1; CSN deneddyl inh: 117*; HNF4A DNA FP: 2; SENP1 inh: -20

Results for CSc1ccc(/C=C2\C(=N)N3N=C(CC(=O)N4CCOCC4)SC3=NC2=O)cc1 ?
ATG4B inh: 19; Rpn11 block: 2; CSN deneddyl inh: 3; HNF4A DNA FP: 3; SENP1 inh: -2; TPT1 inhibitor: 5

Results for O=c1cc(-c2ccc(O)c(O)c2)oc2cc(O[C@@H]3O[C@H](CO)[C@@H](O)[C@H](O)[C@H]3O)cc(O)c12 ?
ATG4B inh: -8; Rpn11 block: -2; CSN deneddyl inh: 5; HNF4A DNA FP: -7; SENP1 inh: 34*

Results for COc1ccc(NC(=O)c2cc([N+](=O)[O-])ccc2N2CCCCC2)cc1 ?
ATG4B inh: 0; Rpn11 block: 0; CSN deneddyl inh: 2; HNF4A DNA FP: 31*; SENP1 inh: -1; TPT1 inhibitor: -2

Results for COc1ccc2[nH]c(=O)c(CN(Cc3nnnn3Cc3ccco3)C3CCCCC3)cc2c1 ?
ATG4B inh: 10; Rpn11 block: 13; CSN deneddyl inh: 15; HNF4A DNA FP: 7; SENP1 inh: 4; TPT1 inhibitor: 10

Results for CCOC(=O)C1=C(C)N=c2sc(=Cc3ccc(OCC(=O)O)cc3)c(=O)n2C1c1ccc(Cl)cc1 (stereo not given) ?
CSN deneddyl inh: 35*; HNF4A DNA FP: 8; SENP1 inh: -30

What do the screens show for `Cc1ccc(S(=O)(=O)N2CCN(C(=O)N3CCCCC3)CC2)c(C)c1`?
Rpn11 block: -4; CSN deneddyl inh: 9; HNF4A DNA FP: 2; SENP1 inh: 1

What do the screens show for `CCOC(=O)c1cccc(C2=CC(=O)C[C@H](c3ccc(OC)cc3)C2)c1`?
ATG4B inh: -10; Rpn11 block: 12; CSN deneddyl inh: 95*; HNF4A DNA FP: -4; SENP1 inh: 1

What do the screens show for `C=CCOc1ccc(CNC(C)(C)C)cc1OC`?
ATG4B inh: -2; Rpn11 block: 2; CSN deneddyl inh: -4; HNF4A DNA FP: 51*; SENP1 inh: 1; TPT1 inhibitor: -1
